Drawing on ChEMBL document CHEMBL1667760, “Synthesis and biological evaluation of 3,5-diaryl isoxazoline/isoxazole linked 2,3-dihydroquinazolinone hybrids as anticancer agents” (2011), this text covers GI50, Activity and inhibition for twelve compounds.

In one test the test system is A549. Description: Cytotoxicity against human A549 cells after 48 hrs by sulforhodamine B assay. The test is classed as functional. The note with it: A549, 48 h, read-out: GI50. The method in brief:
(§1)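 Cells were grown in RPMI 1640 with 10% FBS and 2 mM L-glutamine, plated at densities set by doubling time, and pre-incubated 24 h at 37 °C, 5% CO2. Drugs were tested at 0.1, 1, 10 and 100 µM in triplicate wells for 48 h continuous exposure. Cells were fixed with 10% TCA (final) and stained with 0.4% SRB. A540 was read against a 690 nm reference, and percent growth was calculated relative to control. Experiments were repeated three times.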
Background: The SRB assay estimates cell density from bound dye.

The next test has as its system PC-3. Description: Cytotoxicity against human PC3 cells after 48 hrs by sulforhodamine B assay. The class given is functional. The note with it: PC-3, 48 h, read-out: GI50. The method in brief: as §1
Another test concerns OVCAR-8. Description: Cytotoxicity against human OVCAR8 cells after 48 hrs by sulforhodamine B assay. The test is classed as functional. As to conditions: OVCAR-8, 48 h, read-out: GI50. The method in brief:
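Run by the NCI 60-cell-line screen. A one-dose pre-test was done first, followed by the main test over a 5-log dose range (10^-4 to 10^-8 M). Results are reported as log molar GI50 (50% net growth inhibition), TGI (total growth inhibition) and LC50 (50% net cell death), with mean-graph midpoints across all lines.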

The next test deals with A2780. Description: Cytotoxicity against human A2780 cells after 48 hrs by sulforhodamine B assay. The note with it: A2780, 48 h. The test is classed as functional. The method in brief:
as §1

The test system of a further test is KB. Description: Cytotoxicity against human KB cells after 48 hrs by sulforhodamine B assay. The class given is functional. The method in brief:
as §1

For test [1], the system named is MCF7. Description: Cell cycle arrest in human MCF7 cells assessed as accumulation at G0 phase at 5 uM after 24 hrs using propidium iodide staining by flow cytometry relative to control. The class given is functional. The method in brief:
(§2)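 MCF-7 cells were seeded at 5×10^5 per 60 mm dish and grown 24 h. They were then exposed to 5 uM compound for a further 24 h, with untreated control cells alongside. Cells were trypsinised, fixed in ice-cold 70% ethanol (4 °C, 30 min), treated with 1 mg/ml RNase A (37 °C, 30 min) and stained with propidium iodide/citrate/Triton solution. DNA content was read by flow cytometry on 20,000 events.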
For orientation: In flow cytometry, cells or beads pass a laser one at a time.

The subject of test [2] is MCF7. Description: Cell cycle arrest in human MCF7 cells assessed as accumulation at G1 phase at 5 uM after 24 hrs using propidium iodide staining by flow cytometry relative to control. The class given is functional. The method in brief:
as §2

Test [3] concerns MCF7. Description: Cell cycle arrest in human MCF7 cells assessed as accumulation at S phase at 5 uM after 24 hrs using propidium iodide staining by flow cytometry relative to control. The test is classed as functional. The method in brief:
as §2

Test [4] relates to MCF7. Description: Cell cycle arrest in human MCF7 cells assessed as accumulation at G2/M phase at 5 uM after 24 hrs using propidium iodide staining by flow cytometry relative to control. The test is classed as functional. The method in brief:
as §2

Test [5] relates to MCF7. Description: Reduction of cyclin A expression in human MCF7 cells at 5 uM after 24 hrs by Western blotting. The test is classed as functional, cell-based. The method in brief: (§3)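 MCF-7 cells, kept in DMEM with 10% fetal calf serum at 37 °C under 5% CO2, treated 24 h. Lysis in ice-cold RIPA with protease inhibitors; Bradford quantitation; 30 µg protein per lane on 12% SDS-PAGE, then PVDF. Primary antibodies (1:500) at 4 °C overnight; HRP secondary (1:2000); chemiluminescence detection; β-actin loading control.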

Test [6] has as its system MCF7. Description: Induction of apoptosis in human MCF7 cells assessed as increase of cleaved PARP level at 5 uM after 24 hrs by Western blotting. The class given is functional, cell-based. The method in brief:
as §3
For orientation: A western blot detects proteins with antibodies after separation by electrophoresis.

For test [7], the system named is MCF7. Description: Induction of apoptosis in human MCF7 cells assessed as nuclear fragmentation at 2.5 uM after 48 hrs by DAPI staining. The test is classed as functional, cell-based. The method in brief:
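MCF-7 cells grown on glass coverslips and incubated 48 h with or without compound. Fixed in 3% paraformaldehyde/0.02% glutaraldehyde in PBS, stained with DAPI, and nuclear morphology examined by fluorescence microscopy.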

The target of the next test is Tubulin (Homo sapiens) (UniProt P68371+Q9H4B7+P0DPH7+P68366+Q13509+Q71U36+P04350+Q3ZCM7+P07437+P68363+Q9BQE3+Q6PEY2+Q13885+Q9BVA1+Q9BUF5). The note with it: MCF7, 2.5 uM.

Where a name gives a salt, the structure may show the parent alone. The source made the active and inactive calls. No cut-off for these calls is given here.

Consider `COc1cc(C2NC(=O)c3ccccc3N2)ccc1OCCCCOc1cc(C2CC(c3cc(OC)c(OC)c(OC)c3)=NO2)ccc1OC` (stereo unspecified), for which the GI50 (commonly the concentration at which growth is held to half of that of the control) in the test with A549 is 150 nM; in the test on PC-3, 2800 nM; in the test on OVCAR-8, 180 nM; in the test on A2780, 22000 nM; in the test with KB it was 30000 nM.
Regarding `COc1cc(C2=NOC(c3cc(OC)c(OC)c(OC)c3)C2)cc(OC)c1O` (stereo unspecified), the Activity with MCF7 [1] is on record as 0.5%; in the test on MCF7 [2], 44.54%; in the test with MCF7 [3], 20.6%; in the test on MCF7 [4], 34.36%.
As for `COc1cc(C2NC(=O)c3ccccc3N2)ccc1OCCCOc1c(OC)cc(C2=NOC(c3cc(OC)c(OC)c(OC)c3)C2)cc1OC` (stereo unspecified), the 50% growth inhibitory concentration (GI50) with A549 was 20000 nM; in the test with PC-3 it was 520 nM; in the test on OVCAR-8, 280 nM; in the test on A2780, greater than 100000 nM; with KB it was 22000 nM.
For `COc1cc(C2NC(=O)c3ccccc3N2)ccc1OCCCCCOc1cc(C2CC(c3cc(OC)c(OC)c(OC)c3)=NO2)ccc1OC` (stereo unspecified), in that order: 160 nM, 2400 nM, 140 nM, greater than 100000 nM and 27000 nM.
With `COc1cc(C2NC(=O)c3ccccc3N2)ccc1OCCCCOc1c(OC)cc(C2=NOC(c3cc(OC)c(OC)c(OC)c3)C2)cc1OC` (stereo unspecified), the 50% growth inhibitory concentration (GI50) is 14000 nM in the test with A549; 460 nM in the test with PC-3; 300 nM in the test with OVCAR-8; greater than 100000 nM in the test on A2780; 21000 nM in the test on KB.
`COc1cc(C2NC(=O)c3ccccc3N2)ccc1OCCCOc1cc(C2CC(c3cc(OC)c(OC)c(OC)c3)=NO2)ccc1OC` (stereo unspecified): the 50% growth inhibitory concentration (GI50) came to 170 nM in the test on A549; 2500 nM in the test on PC-3; 170 nM in the test with OVCAR-8; 26000 nM in the test on A2780; 28000 nM in the test with KB.
For `COc1cccc2c1C(=O)c1c(O)c3c(c(O)c1C2=O)C[C@@](O)(C(=O)CO)C[C@@H]3O[C@H]1C[C@H](N)[C@H](O)[C@H](C)O1` [DOXORUBICIN HYDROCHLORIDE], the GI50 in the test on A549 came out at 130 nM; in the test on PC-3, 160 nM; in the test on OVCAR-8, 150 nM; in the test on A2780 it was 180 nM; with KB, 190 nM.
Consider `COc1ccc(/C=C\c2cc(OC)c(OC)c(OC)c2)cc1O` [COMBRETASTATIN A4], for which the Activity is given as 2.53% in the test with MCF7 [1], 16.05% with MCF7 [2], 15.92% with MCF7 [3] and 65.5% in the test with MCF7 [4]. In addition, the outcome in the test on MCF7 [5] and in the test with MCF7 [6] was Active.
Regarding `COc1ccc(-c2cc(-c3cc(OC)c(OC)c(OC)c3)on2)cc1OCCCCOc1cc(C2NC(=O)c3ccccc3N2)ccc1OC` (stereo unspecified), the concentration for 50% growth inhibition (GI50) is greater than 100000 nM with A549; 2100 nM with PC-3; 150 nM in the test on OVCAR-8; greater than 100000 nM in the test with A2780; greater than 100000 nM in the test with KB.
As to `COC(=O)Nc1nc2cc(C(=O)c3cccs3)ccc2[nH]1`, the outcome with MCF7 [7] was Active. Moreover, the inhibition entry at Tubulin (Homo sapiens) is “Active”.
In the case of `COc1cc(C2NC(=O)c3ccccc3N2)ccc1OCCCCCBr` (stereo unspecified), the Activity with MCF7 [1] amounted to 1.61%; with MCF7 [2], 69%; with MCF7 [3] it was 12.75%; in the test on MCF7 [4], 16.64%.
Turning to `COc1ccc(C2NC(=O)c3ccccc3N2)cc1OCCCCOc1c(OC)cc(-c2cc(-c3cc(OC)c(OC)c(OC)c3)no2)cc1OC` (stereo unspecified), the concentration for 50% growth inhibition (GI50) with A549 was 180 nM; with PC-3 it was 2000 nM; in the test on OVCAR-8, 25000 nM; in the test on A2780 it was 2000 nM; in the test on KB, 26000 nM.
